Only some compounds are listed: those with a hit (about 0.72% of all), similar ones and a draw of the others.
hIAP activ: human IAP activators, primary screen, biochemical, luminescence, uHTS; Intestinal-type alkaline phosphatase (Homo sapiens), P09923; AID 2524, 2010; activation factor at 10 µM; purified human IAP, CDP-Star luminescence, 30 min; active compounds read high; 1 = vehicle-only enzyme, 0 = enzyme-free background; 0.16% of 330,000 active;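 active means activation factor of the enzyme at least 2-fold when tested at 20 µM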
Target sequence (P09923 whole entry, looked up): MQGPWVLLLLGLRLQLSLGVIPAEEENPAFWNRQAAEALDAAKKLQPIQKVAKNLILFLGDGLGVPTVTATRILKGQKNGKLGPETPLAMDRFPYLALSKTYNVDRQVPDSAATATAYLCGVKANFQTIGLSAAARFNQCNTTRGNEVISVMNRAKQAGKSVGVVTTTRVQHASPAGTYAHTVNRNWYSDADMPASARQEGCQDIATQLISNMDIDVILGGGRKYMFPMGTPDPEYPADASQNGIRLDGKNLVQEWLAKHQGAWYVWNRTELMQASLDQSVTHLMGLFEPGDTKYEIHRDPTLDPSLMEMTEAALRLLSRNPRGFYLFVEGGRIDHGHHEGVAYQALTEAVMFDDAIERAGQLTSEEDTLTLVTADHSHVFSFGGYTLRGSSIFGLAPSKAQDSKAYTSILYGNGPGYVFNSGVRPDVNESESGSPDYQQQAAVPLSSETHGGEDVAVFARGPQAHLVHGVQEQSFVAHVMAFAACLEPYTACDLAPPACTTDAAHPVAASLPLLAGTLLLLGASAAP
hIAP block: human IAP inhibitors, primary screen, biochemical, luminescence, uHTS; Intestinal-type alkaline phosphatase (Homo sapiens), P09923; purified IAP, CDP-Star luminescence, 30 min; inhibition, % at 10 µM; 0.12% of 330,000 active;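 active means inhibition reaching a set limit with compound at 10 µM in the primary screen, cut at about 35% in these data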
bIAP inh: bovine intestinal alkaline phosphatase inhibitors, primary screen, selectivity assay for TNAP inhibitor project, biochemical, bovine IAP, CDP-star luminescence; alkaline phosphatase, intestinal [Bos taurus]; purified bovine IAP, 30 min; inhibition, % at 20 µM; 190,000 tested, under 10 active;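 active means over 50% inhibition of intestinal alkaline phosphatase at 20 µM in the single-dose screen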
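System: purified bovine intestinal alkaline phosphatase (IAP) enzyme; Input: IAP diluted 1/65,000,000 in the well; Measured by: CDP-star luminescence signal; Compound dosing: 20 µM single dose; Incubation: 30 min reaction at room temperature.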
mIAP activ: activators of mouse IAP, primary screen, biochemical, luminescence, uHTS; intestinal alkaline phosphatase [Mus musculus]; muIAP, CDP-Star luminescence, 30 min; active compounds read high; 1 = vehicle-only enzyme signal, 0 = enzyme-free wells; activation factor at 10 µM; 0.24% of 330,000 active; AID 2805, 2010;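 active means activation factor of at least 2 at 20 µM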
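Assay system: mouse IAP enzyme / Compound: DMSO-dissolved test compounds / Timing: 30 min, room temperature / Measured by: luminescence from enzymatic CDP-Star hydrolysis / Control set: DMSO-only wells, enzyme-free buffer wells as negative control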
mIAP inh: inhibitors of mouse IAP, primary screen, biochemical, luminescence, uHTS; purified mouse IAP, CDP-Star luminescence, 30 min; 0.2% of 330,000 active; intestinal alkaline phosphatase [Mus musculus]; AID 2806, 2010; inhibition, % at 10 µM;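 active means inhibition of at least 40% at 10 µM in the primary screen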
bIAP activator: bovine intestinal alkaline phosphatase activators, primary screen, biochemical, bovine IAP, CDP-star luminescence. 0.17% of 200,000 active. purified bovine IAP, 30 min; active compounds read high; fold of DMSO-control signal, blank-subtracted. activation factor at 20 µM. alkaline phosphatase, intestinal [Bos taurus];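 active means activation factor of 2 or more at 20 µM, a signal rise over negative controls twice the positive control's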
Of the large screens only hits and unclear results are named; the others gave an inactive call.

COC(=O)/C=c1/s/c(=C(/C#N)C(=O)N2CCCCC2)n(-c2ccccc2)c1=O	none
Cc1ncoc1C(=O)Nc1ccc2c(c1)OCCO2	none
CCC(C)NC(=O)Cn1c(=O)sc2ccccc21 (centres undefined)	none
COc1cccc(CNC(=O)CCNS(=O)(=O)c2ccc(C)cc2)c1	none (no result: bIAP inh, bIAP activator)
COCCN1C(=O)N[C@@H](c2ccc(Br)cc2)C(C(C)=O)=C1C	none (no result: hIAP activ, hIAP block, mIAP activ, mIAP inh)
COc1cc(/C=C(\C#N)C(=O)Nc2cccc3ncccc23)ccc1O	hIAP block 42
Cc1ccc(NC(=O)CCCN2C(=O)/C(=C/C=C/c3ccccc3)SC2=S)cc1	none
CCC1CCCCN1C(=O)COc1ccc2c3c(c(=O)oc2c1)CCC3 (centres undefined)	none (no result: bIAP inh, bIAP activator)
O=C(NNC(=O)C(Cl)Cl)c1cnn(-c2ccccc2)c1C(F)(F)F	none (no result: bIAP inh, bIAP activator)
C/C(=N\NC(=O)c1ccccc1F)c1cccc(NC(=O)c2ccc(C)cc2)c1	none (no result: bIAP inh, bIAP activator)
S=C(NCCc1ccc(Cl)cc1)Nc1ccc(Cl)cc1Cl	mIAP activ 2.3
CCOc1ccc(C2Nc3ccc4ccccc4c3-c3c2c(=O)oc2ccccc32)cc1 (centres undefined)	none
c1ccc(CNc2c3c(nc4ncnn24)CCCC3)nc1	bIAP activator 4.8
CN(CC(=O)Nc1ccccc1Cl)C(=O)COC(=O)Cc1ccc(F)cc1	none (no result: bIAP inh, bIAP activator)
COc1ccc(NC(=O)CSc2ccc3nnc(-c4cccnc4)n3n2)c(OC)c1	none
O=C(C1CCCO1)N1CCN(C(=S)Nc2ccc(Cl)cc2)CC1 (centres undefined)	bIAP activator 2.4
C=C(C)c1cccc(C(C)(C)NC(=O)NCCCN2CCCC2=O)c1	none
O=C(Nc1ccccc1)NC1(C(=O)N2CCN(C(=O)c3ccco3)CC2)CCCCC1	bIAP activator 6.3
CCCCn1c(=N)n(CC(=O)c2ccco2)c2ccccc21	none
Cc1oc(S(=O)(=O)N2CCCCC2)cc1NC(=O)Nc1ccc(F)cc1	mIAP activ 2.1 (no result: bIAP inh, bIAP activator)
Cc1ccc(C(=O)NC(NC(=O)c2ccc(C)cc2)C(Cl)Cl)cc1	mIAP activ 3.38
COc1ccc(CN2CCC(n3nccc3NC(=O)C3CCCC3)CC2)cc1	none (no result: bIAP inh, bIAP activator)
CC1Cn2c(nnc2-c2ccc(F)cc2)S1 (centres undefined)	none
CCc1cc(Cn2nc(-c3ccccc3)cc2C(=O)NCc2ccc(C)cc2)on1	mIAP activ 3.33 (no result: bIAP inh, bIAP activator)
Cc1ccc(NC(=O)Nc2ccc(F)cc2)cc1Cl	mIAP activ 2
COc1ccc(Cl)cc1NC(=S)NCCSc1ccc(C)cc1	mIAP activ 2.6
CC(C)N(C(=O)[C@H]1CC(CC(=O)NCCc2ccccn2)C(=O)N2CCc3c([nH]c4ccccc34)[C@]12C)C(C)C (some centres undefined)	none (no result: bIAP inh, bIAP activator)
Cc1cccc2sc(NNC(=O)c3cc(=O)c4ccccc4o3)nc12	none
NC(=S)N/N=C/c1ccccc1O	none (no result: bIAP inh, bIAP activator)
CCCCNC(=O)CSc1nc2cc3c(cc2c(=O)n1CCC(=O)NCCc1ccc(OC)c(OC)c1)OCO3	bIAP activator 2
COc1ccc(N2CSC3=C(C#N)C(c4cccs4)CC(=O)N3C2)cc1 (centres undefined)	mIAP inh 44
O=C(COc1ccc([N+](=O)[O-])cc1)NNC(=O)Nc1ccccc1F	mIAP inh 44 (no result: bIAP inh, bIAP activator)
COc1ccccc1NC(=S)NCc1ccccc1	none (no result: bIAP inh, bIAP activator)
FC(F)(F)c1cccc(NC(=S)NC2CCCC2)c1	mIAP activ 2.6
CCCCSc1nnc(-c2ccccc2)c2ccccc12	none
Cc1cc(Cl)cc(C)c1OCCCCn1ccnc1	none
COCCN(C(=O)Cc1cccs1)C(C(=O)NCc1ccc(OC)cc1)c1ccc(C(C)C)cc1 (centres undefined)	bIAP activator 2.1
CCc1ccccc1NC(=O)CN(C)C(=O)COC(=O)c1c(Cl)cccc1Cl	none (no result: bIAP inh, bIAP activator)
Cc1cc(OCC(=O)Nc2cccc(S(=O)(=O)N3CCCC3)c2)ccc1Cl	none (no result: bIAP inh, bIAP activator)
CC1CCCCC1NC(=O)CCC(=O)N1CCOc2ccc(Cl)cc21 (centres undefined)	none (no result: bIAP inh, bIAP activator)
Cc1ccc(-n2c(C)cc(/C=N/NC(N)=S)c2C)cc1	none
Cc1cc(C)cc(OCC(=O)Nc2ccncc2)c1	none (no result: bIAP inh, bIAP activator)
COc1cccc(OCC(=O)NNC(=O)c2cccs2)c1	mIAP inh 41
O=C(NC1CCCC1)c1sc(=S)n2c1[nH]c(=O)c1ccccc12	none
CCOC(=O)C1CCN(S(=O)(=O)c2c(C)[nH]c(C)c2C(=O)N2CCCCC2)CC1	none (no result: bIAP inh, bIAP activator)
O=C1C2C3C=CC(C3)C2C(=O)N1c1cccc(-c2nc3ccccc3o2)c1 (centres undefined)	bIAP activator 3.9
Cc1cc(SCC(=O)N/N=C/c2ccc(O)c(O)c2)c(C)cc1Br	none
CCOc1ccc2nc(NCCCNC(=O)c3cc(OC)c(OC)c(OC)c3)c(C#N)cc2c1	mIAP activ 2.01 (no result: bIAP inh, bIAP activator)
CCOc1ccc(NC(=O)NC(C)c2ccc3c(c2)OCO3)cc1 (centres undefined)	none (no result: bIAP inh, bIAP activator)
CCOC(=O)c1cc(-c2ccccc2)n(CC(=O)Nc2ccc(OCC)cc2)c1C	none
COCCn1c(N/N=C(C)/C=C/c2ccccc2)nc2c1c(=O)[nH]c(=O)n2C	bIAP activator 2.8 (no result: hIAP activ, hIAP block, mIAP activ, mIAP inh)
O=C(Cn1cc(C(F)(F)F)cc(Cl)c1=O)Nc1cccc(S(=O)(=O)N2CCCCC2)c1	none (no result: bIAP inh, bIAP activator)
CCN(CC(=O)Nc1c(F)cccc1F)C(=O)c1nc2nc(C)cc(C)n2n1	none (no result: bIAP inh, bIAP activator)
COc1ccc(Br)c(C(=O)N(C)CC(=O)Nc2ccc(N3CCOCC3)cc2)c1	none (no result: bIAP inh, bIAP activator)
COc1ccc2c(c1)[C@H]1[C@H](CO2)[C@H](c2ccccc2)[C@]2(C)C(=O)N(Cc3ccc(C)cc3)CC(=O)N12	none (no result: bIAP inh, bIAP activator)
Cc1ccc(NC(=S)N2CCN(C(=O)C3CCCO3)CC2)cc1 (centres undefined)	none
CC(NC(=O)NC1CCCCC1)C(c1cccs1)N1CCN(c2ccccc2)CC1 (centres undefined)	mIAP activ 2
Cc1cccc(-n2c(C)c(-c3ccccc3)[nH]c2=S)c1	none (no result: bIAP inh, bIAP activator)
O=C(Nc1cccc(Cl)c1)Nc1cc(S(=O)(=O)N2CCOCC2)ccc1N1CCCC1	mIAP activ 3.7
CC1CC(C)CN(S(=O)(=O)c2ccc(NC(=O)[C@@H]3CCCN3C(=O)c3cccs3)cc2)C1 (some centres undefined)	mIAP inh 50.0 (no result: bIAP inh, bIAP activator)
Cc1cc(C)c(C(=O)Nc2ccc(Br)c(C(F)(F)F)c2)c(C)c1	mIAP activ 2.14
